Results: ChEMBL document CHEMBL1139765, “Synthesis, resolution, and antiplatelet activity of 3-substituted 1(3H)-isobenzofuranone” (2007)

Experiments:
Plasma [1] = experiment: Antiplatelet activity in human platelet rich plasma assessed as inhibition of ADP-induced platelet aggregation; type: functional
Procedure, shortened: (§1)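 PRP was prepared from whole blood of healthy volunteers. Compounds were added to PRP at 10, 20, 50 and 100, with aspirin at 5 as reference and PEG-400 as vehicle control. Aggregation was induced with ADP or arachidonic acid, and IE50 was derived from the concentration series.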

Plasma [2] = experiment: Antiplatelet activity in human platelet rich plasma assessed as inhibition of arachidonic acid-induced platelet aggregation; type: functional; procedure, shortened: as §1

| SMILES | IE50 (Plasma [1]) | IE50 (Plasma [2]) |
| --- | --- | --- |
| CC(C)C/C=C1\OC(=O)c2ccccc21 | 204 µM | 17.9 µM |
| CC[C@@H]1OC(=O)c2ccccc21 | 209 µM | 16.9 µM |
| CCC[C@@H]1OC(=O)c2ccccc21 | 142 µM | 16.9 µM |
| CCCCCCC[C@H]1OC(=O)c2ccccc21 | 143 µM | 14.7 µM |
| CC(C)CCC1OC(=O)c2ccccc21 (configuration not stated) | 201 µM | 15.4 µM |
| CCCCCCC1OC(=O)c2ccccc21 (configuration not stated) | 220 µM | 15.8 µM |
| CCCCCCCC1OC(=O)c2ccccc21 (configuration not stated) | 153 µM | 16.1 µM |
| CC[C@H]1OC(=O)c2ccccc21 | 114 µM | 14.1 µM |
| CCCC[C@H]1OC(=O)c2ccccc21 | 94.7 µM | 13.2 µM |
| CCCCCC/C=C1\OC(=O)c2ccccc21 | 289 µM | 18 µM |
| CCC1OC(=O)c2ccccc21 (configuration not stated) | 164 µM | 15.2 µM |
| CC(C)CC[C@H]1OC(=O)c2ccccc21 | 116 µM | 14.3 µM |
| CCCCC[C@@H]1OC(=O)c2ccccc21 | 203 µM | 17.9 µM |
| CCCCCCC[C@@H]1OC(=O)c2ccccc21 | 176 µM | 18.7 µM |
| CCCC1OC(=O)c2ccccc21 (configuration not stated) | 133 µM | 14.9 µM |
| CCCCCC[C@H]1OC(=O)c2ccccc21 | 139 µM | 14.4 µM |
| CC(C)CC[C@@H]1OC(=O)c2ccccc21 | 207 µM | 17.2 µM |
| CCCCCC[C@@H]1OC(=O)c2ccccc21 | 217 µM | 18.5 µM |
| CCCC/C=C1\OC(=O)c2ccccc21 | 201 µM | 17.6 µM |
| CCCCC/C=C1\OC(=O)c2ccccc21 | 243 µM | 17.1 µM |
| CCC[C@H]1OC(=O)c2ccccc21 | 112 µM | 13.8 µM |
| CCCCC[C@H]1OC(=O)c2ccccc21 | 178 µM | 15.1 µM |
| CCCCCC1OC(=O)c2ccccc21 (configuration not stated) | 180 µM | 16.4 µM |
| C/C=C1\OC(=O)c2ccccc21 |  | 16 µM |
| CC/C=C1\OC(=O)c2ccccc21 | 171 µM | 16.1 µM |
| CCCC[C@@H]1OC(=O)c2ccccc21 [(3S)-BUTYLPHTHALIDE] | 193 µM | 16.1 µM |
| CC(=O)Oc1ccccc1C(=O)O [ASPIRIN] | 118 µM | 12.3 µM |
| CCCCC1OC(=O)c2ccccc21 (stereo not drawn) [RAC-3-N-BUTYLPHTHALIDE] | 170 µM | 14.5 µM |
| CCC/C=C1\OC(=O)c2ccccc21 [Z-butylidenephthalide] | 204 µM | 16.1 µM |
